Calls of active or inactive are those of the source. The calls are words filed in the database; no cut-off is given here.
Assays:
[1] = Cytotoxicity against human WHCO1 cells after 48 hrs by MTT assay; settings: WHCO1, 48 h
[2] = Ratio of cisplatin IC50 to compound IC50 for human WHCO1 cells after 48 hrs by MTT assay
[3] = tested on: NIH3T3; assay: Cytotoxicity against mouse NIH/3T3 cells after 96 hrs by MTT assay; format: cell-based; settings: for Activity: mouse, nih3t3, 96 h; for IC50: Mus musculus, NIH3T3, 96 h
How it was run: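 NIH3T3 fibroblasts kept in DMEM with 10% heat-inactivated FCS plus penicillin/streptomycin/amphotericin at 37 °C, 9% CO2. Seeded at 1000 cells/well overnight, then exposed to 0, 10, 100, 1 000 and 10 000 nM or vehicle (0.02% v/v) for 96 h.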

[4] = tested on: WHCO1; assay: Induction of apoptosis in human WHCO1 cells assessed as PARP cleavage at 20 uM after 6 to 48 hrs by MTT assay; format: functional, cell-based; settings: in the assay text read “by Western blot analysis” for “by MTT assay”
How it was run: (§1)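 Western blot of WHCO1 cells given varying concentrations for 6, 24 and 48 h, protein extracted at each time point. PARP cleavage to […] 85 kDa fragments taken as the apoptosis marker; c-Jun levels probed on the same blots.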

[5] = tested on: WHCO1; assay: Induction of apoptosis in human WHCO1 cells assessed as PARP cleavage at 5 to 10 uM after 6 to 48 hrs by MTT assay; format: functional, cell-based; settings: in the assay text read “by Western blot analysis” for “by MTT assay”
How it was run: as §1

[6] = tested on: WHCO1; assay: Induction of apoptosis in human WHCO1 cells assessed as increase in c-jun level after 6 to 24 hrs by MTT assay; format: functional, cell-based; settings: in the assay text read “by Western blot analysis” for “by MTT assay”
How it was run: as §1

[7] = Cytotoxicity against human WHCO1 cells after 24 hrs by MTT assay; format: functional, cell-based; settings: WHCO1, 24 h
[8] = Ratio of cisplatin IC50 to compound IC50 for human WHCO1 cells after 24 hrs by MTT assay; format: functional

Compound | IC50 [1] [µM] | Ratio IC50 [2] | other results
O=C(C1=CC(=O)c2ccccc2C1=O)c1ccc(Cl)cc1 | 72.9 |  | 
O=C1C=C(C(O)c2ccoc2)C(=O)c2ccccc21 (stereo not given) | 10.9 | 2 | 
O=C1C=C(C(O)c2ccc(Cl)cc2)C(=O)c2ccccc21 (stereo not given) | 3 | 2 | Activity [3]: Non-toxic
O=C1C=C(C(O)c2ccc(F)cc2)C(=O)c2ccccc21 (stereo not given) | 5.1 | 2 | IC50 [3]: 11.7 µM
O=C1C=C(C(O)c2cccc(Cl)c2)C(=O)c2ccccc21 (stereo not given) | 7.3 | 2 | Activity [3]: Non-toxic
O=C(C1=CC(=O)c2ccccc2C1=O)c1ccccc1 | 63.4 |  | 
O=C(C1=CC(=O)c2ccccc2C1=O)c1cccc(F)c1 | 94.8 |  | 
O=C1C=C(C(O)CCc2ccccc2)C(=O)c2ccccc21 (stereo not given) | 4.8 | 2 | 
CC1(C)OC2=C(CC1O)C(=O)C(=O)c1ccccc12 (stereo not given) | 6.5 | 2 | 
O=C1C=C(C(O)c2cccc(F)c2)C(=O)c2ccccc21 (stereo not given) | 5.5 | 2 | IC50 [3]: 82 µM
CC1(C)CCC2=C(O1)c1ccccc1C(=O)C2=O [LAPACHONE] | 1.6 | 10 | 
O=C1C=C([C@@H](O)c2ccccc2)C(=O)c2ccccc21 | 3.8 |  | Activity [4]: Active; Activity [5]: inactive; Activity [6]: Dose-dependent effect
O=C1C=C(C(O)c2ccccc2)C(=O)c2ccccc21 (racemic) | 3.9 | 11 | Activity [4]: Active; Activity [5]: inactive; Activity [3]: Non-toxic; Activity [6]: Dose-dependent effect
CC(C)=CC(O)C1=CC(=O)c2ccccc2C1=O (stereo not given) | 5.2 |  | 
O=C(CCc1ccccc1)C1=CC(=O)c2ccccc2C1=O | 83.7 |  | 
CC1(C)OC2=C(CC1Br)C(=O)C(=O)c1ccccc12 (stereo not given) | 1.8 | 9 | 

Compound | IC50 [1] [µM] | Ratio IC50 [2] | other results
CC(O)C1=CC(=O)c2ccccc2C1=O (stereo not given) | 6.4 |  | 
O=C1C=C(C(O)c2ccc3ccccc3c2)C(=O)c2ccccc21 (stereo not given) |  |  | IC50 [7]: 2.4 µM; Ratio IC50 [8]: 2
CC1(C)CC2=C(O1)c1ccccc1C(=O)C2=O [NOR-BETA-LAPACHONE] | 2.4 | 7 | 
Cc1cc(Cl)ccc1C(=O)C1=CC(=O)c2ccccc2C1=O | 50.4 |  | 
C=CC(O)C1=CC(=O)c2ccccc2C1=O (stereo not given) | 4.3 |  | 
CC(C)=CCC1=C(O)C(=O)c2ccccc2C1=O [LAPACHOL] | 24.1 |  | 
Cc1cc(Cl)ccc1C(O)C1=CC(=O)c2ccccc2C1=O (stereo not given) | 3.4 | 2 | IC50 [3]: 7.4 µM
O=C1C=C(Cc2ccccc2)C(=O)c2ccccc21 | 21.6 |  | 
O=C1C=C([C@H](O)c2ccccc2)C(=O)c2ccccc21 | 4.3 |  | Activity [4]: Active; Activity [5]: inactive; Activity [6]: Dose-dependent effect
CC1(C)CCC2=C(O1)C(=O)c1ccccc1C2=O [ALPHA-LAPACHONE] | 28.7 |  | 
O=C(C1=CC(=O)c2ccccc2C1=O)c1cccc(Cl)c1 | 94.8 |  | 
O=C(C1=CC(=O)c2ccccc2C1=O)c1ccoc1 | 96.9 |  | 
O=C(C1=CC(=O)c2ccccc2C1=O)c1ccc(F)cc1 | 74.9 |  | 
O=C1C=C(c2ccccc2)C(=O)c2ccccc21 | 11.7 | 2 | 
CC(C)=CCC1=CC(=O)c2ccccc2C1=O [DEOXYLAPACHOL] | 15 |  | 
